# According to ChEMBL document CHEMBL3102749, “Antiprotozoal activity of dicationic 3,5-diphenylisoxazoles, their prodrugs and aza-analogues” (Bioorg Med Chem, 2014):
# Activity calls are given as the source filed them. The calls are words filed in the database; no cut-off is given here.
# What was measured:
# Plasmodium falciparum = assay: Antiplasmodial activity against chloroquine/pyrimethamine-resistant Plasmodium falciparum K1 infected in human red blood cells assessed as [3H]-hypoxanthine incorporation incubated for 48 hrs prior to [3H]-hypoxanthine addition measured after 24 hrs by liquid scintillation counting analysis; type: functional, organism-based
# [1] = Selectivity index, ratio of IC50 for rat L6 cells to IC50 for chloroquine/pyrimethamine-resistant Plasmodium falciparum K1 infected in human red blood cells; type: toxicity, cell-based; conditions: read-out: Ratio IC50
# Method in brief: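 Ratio of IC50 in L6 rat myoblast cytotoxicity assay to IC50 against P. falciparum K1; each IC50 is the mean of two independent assays.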
# L6 = assay: Cytotoxicity against rat L6 cells assessed as cell viability after 70 hrs by Alamar blue assay; type: cell-based; conditions: L6, 70 h
# [2] = Selectivity index, ratio of IC50 for rat L6 cells to IC50 for Trypanosoma brucei rhodesiense STIB900; type: toxicity, cell-based; conditions: read-out: Ratio IC50
# Method in brief: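 Ratio of IC50 in L6 rat myoblast cytotoxicity assay to IC50 against T. b. rhodesiense STIB900; each IC50 is the mean of two independent assays.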
# [3] = tested on: Trypanosoma brucei rhodesiense; assay: Antitrypanosomal activity against Trypanosoma brucei rhodesiense STIB900 assessed as growth inhibition after 70 hrs by Alamar blue assay; type: functional, organism-based; conditions: STIB900, 70 h
# [4] = tested on: Trypanosoma brucei rhodesiense; assay: Trypanocidal activity against bloodstream form of Trypanosoma brucei rhodesiense STIB900 infected in NMRI mouse assessed as mean survival days at 5 mg/kg, ip qd administered for 4 days; type: functional; conditions: route intraperitoneal
# Method in brief: (§1)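 Mice infected with T. b. rhodesiense STIB900 (acute model) dosed once daily for 4 consecutive days, ip (diamidines) or oral (prodrugs). Cure means survival to 60 days post infection without parasitemia relapse. Mean survival days post infection are averaged over all mice, with cured mice counted as >60 days.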
# [5] = tested on: Trypanosoma brucei rhodesiense; assay: Trypanocidal activity against bloodstream form of Trypanosoma brucei rhodesiense STIB900 infected in NMRI mouse assessed as decrease in parasitemia at 5 mg/kg, ip qd administered for 4 days measured once per week until 60 days by microscopic analysis; type: functional, organism-based; parameters: dose 5 mg/kg
# Method in brief: (§2)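 Mice infected with T. b. rhodesiense STIB900 received one dose daily for 4 consecutive days, 4 mice per group. Diamidines were given intraperitoneally and prodrugs orally. The primary endpoint was cures per group: a mouse counted as cured if it survived 60 days post-infection without parasitemia relapse.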
# [6] = tested on: Trypanosoma brucei rhodesiense; assay: Trypanocidal activity against bloodstream form of Trypanosoma brucei rhodesiense STIB900 infected in NMRI mouse assessed as decrease in parasitemia at 25 mg/kg, po qd administered for 4 days measured once per week until 60 days by microscopic analysis; type: functional, organism-based; parameters: dose 25 mg/kg; method in brief: as §2
# [7] = tested on: Trypanosoma brucei rhodesiense; assay: Trypanocidal activity against bloodstream form of Trypanosoma brucei rhodesiense STIB900 infected in NMRI mouse assessed as mean survival days at 25 mg/kg, po qd administered for 4 days; type: functional; method in brief: as §1
SMILES,IC50 (Plasmodium falciparum),selectivity ratio [1],IC50 (L6),selectivity ratio [2],IC50 [3],MSD [4],Activity [5],Activity [6],MSD [7]
N=C(N)c1cncc(-c2cc(-c3cccc(C(=N)N)c3)on2)c1,0.018 µM,> 10000,> 180 µM,> 309,0.583 µM,–,–,–,–
Cl.Cl.N=C(N)c1cccc(-c2cc(-c3ccc(C(=N)N)nc3)on2)c1,0.0011 µM,1290,1.4 µM,379,0.0037 µM,>41.75 days,inactive,–,–
COc1ccc(C(=N)N)cc1-c1cc(-c2ccc(C(=N)N)cc2[N+](=O)[O-])no1.Cl.Cl,–,–,–,–,–,>60 days,Active,–,–
Cl.Cl.Cl.N=C(N)c1cccc(-c2cc(-c3cc(C(=N)N)ccc3Cl)on2)c1,–,–,–,–,–,25 days,inactive,–,–
CO/N=C(\N)c1ccc(-c2cc(-c3ccc(/C(N)=N/OC)cc3OC)no2)cc1.Cl.Cl,–,–,–,–,–,–,–,inactive,27 days
N=C(N)c1cccc(-c2cc(-c3cc(C(=N)N)ccn3)on2)c1,0.0249 µM,> 7230,> 180 µM,> 986,0.183 µM,–,–,–,–
COc1cc(C(=N)N)ccc1-c1cc(-c2cc(C(=N)N)ccc2OC)on1.Cl.Cl,–,–,–,–,–,>60 days,Active,–,–
Cl.Cl.N=C(N)c1ccc(-c2cc(-c3cccc(C(=N)N)c3)no2)nc1,0.0041 µM,27800,115 µM,15900,0.0072 µM,>38.75 days,inactive,–,–
Cl.Cl.N=C(N)c1ccc(-c2cc(-c3ccc(C(=N)N)cn3)on2)cc1,0.0096 µM,3750,35.9 µM,2970,0.0121 µM,>44 days,–,–,–
CO/N=C(\N)c1ccc(-c2cc(-c3ccc(/C(N)=N/OC)cc3)on2)cc1.Cl.Cl,–,–,–,–,–,–,–,–,>42.25 days
Cl.Cl.Cl.N=C(N)c1cccc(-c2cc(-c3ccc(C(=N)N)cc3Cl)no2)c1,–,–,–,–,–,24 days,inactive,–,–
N=C(N)c1ccc(-c2cc(-c3cc(C(=N)N)ccn3)on2)nc1,0.142 µM,> 1260,> 180 µM,> 53,3.38 µM,–,–,–,–
Cl.Cl.N=C(N)c1ccc(-c2cc(-c3ccc(C(=N)N)nc3)on2)cc1,0.0017 µM,1050,1.76 µM,643,0.0027 µM,>57.25 days,–,–,–
Cl.Cl.N=C(N)c1ccc(-c2cc(-c3cc(C(=N)N)ccn3)on2)cc1,0.058 µM,2570,149 µM,2320,0.0643 µM,28.5 days,inactive,–,–
Cl.Cl.N/C(=N\O)c1ccc(-c2cc(-c3cccc(/C(N)=N/O)c3)no2)cc1,–,–,–,–,–,–,–,inactive,20 days
N=C(N)c1ccnc(-c2cc(-c3cc(C(=N)N)ccn3)on2)c1,0.327 µM,> 550,> 180 µM,> 32,5.71 µM,–,–,–,–
CO/N=C(\N)c1ccc(-c2cc(-c3cc(/C(N)=N/OC)ccc3[N+](=O)[O-])no2)cc1.Cl.Cl,–,–,–,–,–,–,–,inactive,13.5 days
N=C(N)c1cccc(-c2cc(-c3cc(C(=N)N)ccn3)no2)c1,0.015 µM,8700,130 µM,265,0.492 µM,–,–,–,–
COc1cc(/C(N)=N/O)ccc1-c1cc(-c2ccc(/C(N)=N/O)cc2OC)on1.Cl.Cl,–,–,–,–,–,–,–,inactive,12 days
CO/N=C(\N)c1ccc(-c2cc(-c3cc(/C(N)=N/OC)ccc3OC)no2)cc1.Cl.Cl,–,–,–,–,–,–,–,–,>37.25 days
CO/N=C(\N)c1cccc(-c2cc(-c3ccc(/C(N)=N/OC)cc3OC)on2)c1.Cl.Cl,–,–,–,–,–,–,–,inactive,7.25 days

SMILES,IC50 (Plasmodium falciparum),selectivity ratio [1],IC50 (L6),selectivity ratio [2],IC50 [3],MSD [4],Activity [5],Activity [6],MSD [7]
COc1cc(/C(N)=N/O)ccc1-c1cc(-c2cccc(/C(N)=N/O)c2)no1.Cl.Cl,–,–,–,–,–,–,–,inactive,8 days
Cl.Cl.Cl.N=C(N)c1ccc(-c2cc(-c3ccc(C(=N)N)cc3Cl)on2)cc1,–,–,–,–,–,>31 days,inactive,–,–
Cl.Cl.N/C(=N\O)c1ccc(-c2cc(-c3cc(/C(N)=N/O)ccc3[N+](=O)[O-])no2)cc1,–,–,–,–,–,–,–,inactive,7.25 days
Cl.Cl.N=C(N)c1ccc(-c2cc(-c3ccc(C(=N)N)cc3[N+](=O)[O-])no2)cc1,–,–,–,–,–,>51.25 days,–,–,–
Cl.Cl.N=C(N)c1ccc(-c2cc(-c3ccc(C(=N)N)cc3)on2)cc1,–,–,–,–,–,>60 days,–,–,–
Cl.Cl.Cl.N=C(N)c1cccc(-c2cc(-c3cc(C(=N)N)ccc3Cl)no2)c1,–,–,–,–,–,22.25 days,inactive,–,–
Cl.Cl.N=C(N)c1ccc(-c2cc(-c3cncc(C(=N)N)c3)on2)cc1,0.0189 µM,231,4.37 µM,302,0.0144 µM,>54.5 days,–,–,–
Nc1nc(N)nc(Nc2ccc([As]3SCC(CO)S3)cc2)n1 (stereo unspecified),–,–,–,–,–,–,Active,–,–
Cl.Cl.N=C(N)c1cccc(-c2cc(-c3cncc(C(=N)N)c3)on2)c1,0.0217 µM,> 9170,> 180 µM,> 964,0.207 µM,21.75 days,inactive,–,–
N=C(N)c1ccc(-c2cc(-c3cc(C(=N)N)ccn3)no2)nc1,0.0074 µM,> 2430,> 180 µM,> 180,1.67 µM,–,–,–,–
N=C(N)c1cncc(-c2cc(-c3cncc(C(=N)N)c3)on2)c1,0.144 µM,> 1250,> 180 µM,> 29,6.12 µM,–,–,–,–
Cl.Cl.N=C(N)c1cccc(-c2cc(-c3ccc(C(=N)N)nc3)no2)c1,0.0005 µM,3800,2.08 µM,1120,0.0018 µM,>60 days,Active,–,–
COc1cc(/C(N)=N/O)ccc1-c1cc(-c2ccc(/C(N)=N/O)cc2)on1.Cl.Cl,–,–,–,–,–,–,–,–,>42 days
Cl.Cl.N=C(N)c1ccc(-c2cc(-c3ccc(C(=N)N)cc3[N+](=O)[O-])on2)cc1,–,–,–,–,–,>53.75 days,–,–,–
Cl.Cl.Cl.N=C(N)c1ccc(-c2cc(-c3ccc(C(=N)N)cc3Cl)no2)cc1,–,–,–,–,–,28 days,inactive,–,–
Cl.Cl.N=C(N)c1ccc(-c2cc(-c3ccc(C(=N)N)cn3)no2)cc1,0.0167 µM,2770,46.2 µM,915,0.0505 µM,>52.75 days,–,–,–
COc1cc(C(=N)N)ccc1-c1cc(-c2ccc(C(=N)N)cc2)on1.Cl.Cl,–,–,–,–,–,>60 days,Active,–,–
CO/N=C(\N)c1cccc(-c2cc(-c3ccc(/C(N)=N/OC)cc3OC)no2)c1.Cl.Cl,–,–,–,–,–,–,–,–,>50 days
COc1cc(C(=N)N)ccc1-c1cc(-c2ccc(C(=N)N)cc2OC)on1.Cl.Cl,–,–,–,–,–,>60 days,Active,–,–
C[C@@H]1CC[C@H]2[C@@H](C)C(=O)O[C@@H]3O[C@@]4(C)CC[C@@H]1[C@]32OO4 [ARTEMISININ],0.004 µM,–,> 180 µM,–,–,–,–,–,–
N=C(N)c1ccc(-c2cc(-c3ccc(C(=N)N)cn3)on2)nc1,0.134 µM,> 1350,> 180 µM,> 302,0.596 µM,–,–,–,–
